Test results published in ChEMBL document CHEMBL4706701, “Synthesis and biological activity of selenopsammaplin A and its analogues as antitumor agents with DOT1L inhibitory activity” (Bioorg Med Chem, 2021).
Active and inactive are the calls of the source. The calls are words filed in the database; no cut-off is given here.

Tests used:
[1] = system: A549; test: Cytotoxicity against human A549 cells assessed as reduction in cell viability by SRB assay; assay type: functional, cell-based
How it was run: (§1)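 Cells seeded in 96-well plates and exposed to compounds for the stated times. Zero-day controls were incubated 30 min. Cells were fixed and stained with 0.4% SRB in 1% acetic acid, and bound dye was dissolved in 10 mM Tris (pH 10.0). A515 was read, and IC50 was calculated by non-linear regression.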

[2] = system: HCT-116; test: Cytotoxicity against human HCT-116 cells assessed as reduction in cell viability by SRB assay; assay type: functional, cell-based; how it was run: as §1
[3] = system: MDA-MB-231; test: Cytotoxicity against human MDA-MB-231 cells assessed as reduction in cell viability by SRB assay; assay type: functional, cell-based; how it was run: as §1
[4] = system: SK-HEP1; test: Cytotoxicity against human SK-HEP1 cells assessed as reduction in cell viability by SRB assay; assay type: functional, cell-based; how it was run: as §1
[5] = system: SNU-638; test: Cytotoxicity against human SNU-638 cells assessed as reduction in cell viability by SRB assay; assay type: functional, cell-based; how it was run: as §1
[6] = molecular target: Histone-lysine N-methyltransferase, H3 lysine-79 specific (Homo sapiens) (UniProt Q8TEK3); test: Inhibition of human N-terminal GST-tagged DOT1L (2 to 416 residues) expressed in Escherichia coli at 200 nM using DOT1L substrate measured after 2 hrs in presence of SAM by ELISA
How it was run: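 Cell-free DOT1L enzyme activity assay using 500 ng DOT1L per well. Compound was incubated 2 h before read-out. EPZ-5676 (100 nM) was the positive control. Mean ± SD (n = 3), representative of three separate experiments.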

[7] = molecular target: Histone-lysine N-methyltransferase, H3 lysine-79 specific (Homo sapiens) (UniProt Q8TEK3); test: Inhibition of DOT1L in human MDA-MB-231 cells assessed as down regulation of H3K79me2 expression at 200 nM by Western blot analysis; assay type: cell-based
How it was run: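 MDA-MB-231 lysates were made in 2× SDS sample buffer with vanadate and fluoride. 5-20 μg protein was run on 8–15% SDS-PAGE and blotted to PVDF. Membranes were blocked in 5% BSA, probed for H3K79me2 with total histone H3, and detected by ECL. Mean ± SD (n = 3), representative of three separate experiments.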

[8] = Toxicity in human MDA-MB-231 cells xenografted BALB/c nu mouse assessed as body weight loss at 5 mg/kg, ip administered thrice per week for 38 days measured once per week during compound dosing; assay type: organism-based; details: in vivo, 912 h, time 38 day
How it was run: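 Female BALB/c-nu mice (5–6 wk) given 1 × 10⁷ luciferase-expressing MDA-MB-231 cells in 50:50 DMEM/Matrigel into the fourth fat pad; randomized after 10 days (six per group). Dosed ip in EtOH/Cremophor/saline (5:5:90) three times weekly for 38 days. Tumor L, W, H measured by caliper, volume = LWH/2; body weight weekly; tumors excised and weighed at termination.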

[9] = system: MCF-10A; test: Cytotoxicity against human MCF-10A cells assessed as reduction in cell viability by SRB assay; assay type: cell-based; how it was run: as §1
[10] = Selectivity ratio of IC50 for human MCF-10A cells to IC50 for human A549 cells; assay type: toxicity; details: MCF-10A cells versus A549 cells, read-out: Ratio IC50
[11] = Selectivity ratio of IC50 for human MCF-10A cells to IC50 for human HCT-116 cells; assay type: toxicity; details: MCF-10A cells versus HCT-116 cells, read-out: Ratio IC50
[12] = Selectivity ratio of IC50 for human MCF-10A cells to IC50 for human MDA-MB-231 cells; assay type: toxicity; details: MCF-10A cells versus MDA-MB-231 cells, read-out: Ratio IC50
[13] = Selectivity ratio of IC50 for human MCF-10A cells to IC50 for human SK-HEP1 cells
How it was run: (§2)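 Cytotoxicity by SRB assay: cells seeded in 96-well plates and treated with compounds; fixed, stained with 0.4% SRB in 1% acetic acid, dye dissolved in 10 mM Tris (pH 10.0), absorbance read at 515 nm. IC50 by non-linear regression, means of at least three experiments; ratio of MCF10A IC50 to cancer-line IC50.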

[14] = Selectivity ratio of IC50 for human MCF-10A cells to IC50 for human SNU-638 cells; how it was run: as §2
[15] = molecular target: Histone-lysine N-methyltransferase, H3 lysine-79 specific (Homo sapiens) (UniProt Q8TEK3); test: Inhibition of DOT1L in human MDA-MB-231 cells assessed as effect on H3K4 methylation at 200 nM by Western blot analysis; assay type: cell-based
How it was run: (§3)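 MDA-MB-231 cell lysates in 2× SDS buffer, protein by BCA; 5–20 μg on 8–15% SDS-PAGE, transferred to PVDF, BSA-blocked and probed with antibodies to H3K4me2, H3K27me2, H3K36me2, H3K79me2 and total histone H3; ECL detection. Mean ± SD (n = 3), three separate experiments.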

[16] = molecular target: Histone-lysine N-methyltransferase, H3 lysine-79 specific (Homo sapiens) (UniProt Q8TEK3); test: Inhibition of DOT1L in human MDA-MB-231 cells assessed as effect on H3K27 methylation at 200 nM by Western blot analysis; assay type: cell-based; how it was run: as §3
[17] = molecular target: Histone-lysine N-methyltransferase, H3 lysine-79 specific (Homo sapiens) (UniProt Q8TEK3); test: Inhibition of DOT1L in human MDA-MB-231 cells assessed as effect on H3K36 methylation at 200 nM by Western blot analysis; assay type: cell-based; how it was run: as §3
[18] = molecular target: Histone-lysine N-methyltransferase, H3 lysine-79 specific (Homo sapiens) (UniProt Q8TEK3); test: Inhibition of DOT1L in human MDA-MB-231 cells assessed as effect on histone H3 methylation at 200 nM by Western blot analysis; assay type: cell-based; how it was run: as §3
[19] = system: MDA-MB-231; test: Antimigratory activity in human MDA-MB-231 cells assessed as suppression of wound closure at 400 nM after 24 hrs by microscopic analysis; assay type: functional, cell-based
How it was run: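 MDA-MB-231 monolayers at 80–90% confluence scratched with a pipette tip, washed with PBS, then kept 24 h in medium with 1% FBS plus compound at various concentrations. Wounds photographed at 0 and 24 h; area measured by image analysis and expressed as wound healing (%) relative to the 0 h area. Mean ± SD (n = 3), three separate experiments.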

[20] = system: MDA-MB-231; test: Antiinvasive activity in human MDA-MB-231 cells assessed as reduction in cell invasion through matrigel-coated chamber at 400 nM after 24 hrs by diff-quik staining based microscopic analysis; assay type: functional
How it was run: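 MDA-MB-231 cells pretreated with compound (50–400 nM) for 24 h, harvested into serum-free medium and plated at 0.5–1 × 10⁶ cells/chamber on transwell inserts (8 μm pores) coated with type I collagen and 1:20 Matrigel/PBS; 30% FBS medium as chemoattractant below. After 24 h, invaded cells fixed, Diff-Quik stained, counted in 5 random fields at 200×; three separate experiments.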

Histone-lysine N-methyltransferase, H3 lysine-79 specific (Homo sapiens), sequence (Q8TEK3 whole entry, looked up, the tested form may be a part): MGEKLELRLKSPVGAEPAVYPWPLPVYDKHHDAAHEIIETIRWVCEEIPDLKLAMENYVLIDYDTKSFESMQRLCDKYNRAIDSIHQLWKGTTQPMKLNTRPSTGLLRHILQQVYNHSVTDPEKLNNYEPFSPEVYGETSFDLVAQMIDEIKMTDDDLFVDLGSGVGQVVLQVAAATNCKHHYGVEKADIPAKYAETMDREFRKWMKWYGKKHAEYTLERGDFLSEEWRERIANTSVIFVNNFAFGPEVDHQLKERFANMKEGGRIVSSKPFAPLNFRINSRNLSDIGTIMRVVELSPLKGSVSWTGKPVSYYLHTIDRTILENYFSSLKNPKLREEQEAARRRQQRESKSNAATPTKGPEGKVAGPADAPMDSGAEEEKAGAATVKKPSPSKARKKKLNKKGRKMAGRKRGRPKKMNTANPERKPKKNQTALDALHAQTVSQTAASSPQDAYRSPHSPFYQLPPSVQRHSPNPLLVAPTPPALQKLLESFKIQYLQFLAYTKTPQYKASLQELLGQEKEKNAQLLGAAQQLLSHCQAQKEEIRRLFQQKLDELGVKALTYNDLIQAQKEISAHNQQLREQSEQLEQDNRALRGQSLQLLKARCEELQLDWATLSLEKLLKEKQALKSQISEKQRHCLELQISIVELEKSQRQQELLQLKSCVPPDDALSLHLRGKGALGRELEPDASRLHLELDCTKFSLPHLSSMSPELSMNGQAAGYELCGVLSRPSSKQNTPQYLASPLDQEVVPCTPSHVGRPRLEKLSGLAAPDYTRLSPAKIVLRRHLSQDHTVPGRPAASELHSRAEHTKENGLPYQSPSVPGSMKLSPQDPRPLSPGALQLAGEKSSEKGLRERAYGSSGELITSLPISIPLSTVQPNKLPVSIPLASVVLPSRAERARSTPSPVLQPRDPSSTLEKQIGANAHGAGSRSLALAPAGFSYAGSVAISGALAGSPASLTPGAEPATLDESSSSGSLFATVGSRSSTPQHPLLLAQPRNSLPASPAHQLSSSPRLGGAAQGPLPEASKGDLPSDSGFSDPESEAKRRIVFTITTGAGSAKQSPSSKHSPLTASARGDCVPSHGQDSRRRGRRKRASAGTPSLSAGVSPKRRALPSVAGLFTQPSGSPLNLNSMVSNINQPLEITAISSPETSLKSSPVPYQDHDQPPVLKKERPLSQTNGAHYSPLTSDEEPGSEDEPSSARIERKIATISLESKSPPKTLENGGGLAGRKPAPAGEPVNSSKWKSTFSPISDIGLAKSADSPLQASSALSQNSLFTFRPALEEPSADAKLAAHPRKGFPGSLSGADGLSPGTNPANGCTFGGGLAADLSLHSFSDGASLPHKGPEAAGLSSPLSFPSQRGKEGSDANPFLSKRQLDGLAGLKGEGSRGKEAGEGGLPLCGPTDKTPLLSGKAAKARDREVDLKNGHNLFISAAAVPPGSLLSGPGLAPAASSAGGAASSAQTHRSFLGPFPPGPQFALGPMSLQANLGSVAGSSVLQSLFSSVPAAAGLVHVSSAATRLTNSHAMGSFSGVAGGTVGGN

O=C(NCC[Se][Se]CCNC(=O)/C(Cc1ccc(O)c(F)c1)=N/O)/C(Cc1ccc(O)c(F)c1)=N/O
IC50 [1]: 0.02 µM
IC50 [2]: 0.01 µM
IC50 [3]: 0.19 µM
IC50 [4]: 0.13 µM
IC50 [5]: 0.02 µM
inhibition [6]: Active
H3K79me2 downregulation (active/not active) [7]: Active

CC(=O)O[C@H]1C(=O)[C@@]2(C)[C@H]([C@H](OC(=O)c3ccccc3)[C@]3(O)C[C@H](OC(=O)[C@H](O)[C@@H](NC(=O)c4ccccc4)c4ccccc4)C(C)=C1C3(C)C)[C@]1(OC(C)=O)CO[C@@H]1C[C@@H]2O [PACLITAXEL]
Activity [8]: Toxic

O=C(NCC[Se][Se]CCNC(=O)/C(Cc1ccc2ccccc2c1)=N/O)/C(Cc1ccc2ccccc2c1)=N/O
IC50 [1]: 0.38 µM
IC50 [2]: 0.12 µM
IC50 [3]: 0.19 µM
IC50 [4]: 0.17 µM
IC50 [5]: 0.27 µM
H3K79me2 downregulation (active/not active) [7]: inactive

CC(C)(C)c1ccc(C/C(=N\O)C(=O)NCC[Se][Se]CCNC(=O)/C(Cc2ccc(C(C)(C)C)cc2)=N/O)cc1
IC50 [1]: 0.1 µM
IC50 [2]: 0.13 µM
IC50 [3]: 0.1 µM
IC50 [4]: 0.19 µM
IC50 [5]: 0.28 µM
inhibition [6]: Active
H3K79me2 downregulation (active/not active) [7]: Active

O=C(NCC[Se][Se]CCNC(=O)/C(Cc1ccc(Cl)cc1)=N/O)/C(Cc1ccc(Cl)cc1)=N/O
IC50 [1]: 0.25 µM
IC50 [2]: 0.28 µM
IC50 [3]: 0.33 µM
IC50 [4]: 0.33 µM
IC50 [5]: 0.22 µM
H3K79me2 downregulation (active/not active) [7]: Active

O=C(NCC[Se][Se]CCNC(=O)/C(Cc1ccc(O)c(Br)c1)=N/O)/C(Cc1ccc(O)c(Br)c1)=N/O
IC50 [1]: 0.03 µM
IC50 [2]: 0.01 µM
IC50 [3]: 0.16 µM
IC50 [4]: 0.21 µM
IC50 [5]: 0.02 µM
IC50 [9]: 16.1 µM
selectivity ratio [10]: > 100
selectivity ratio [11]: > 100
selectivity ratio [12]: > 100
Ratio IC50 [13]: 77
Ratio IC50 [14]: >100
inhibition [6]: Active
H3K79me2 downregulation (active/not active) [7]: Active

O=C(NCCSSCCNC(=O)/C(Cc1ccc(O)c(Br)c1)=N/O)/C(Cc1ccc(O)c(Br)c1)=N/O [PSAMMAPLIN A]
IC50 [1]: 1.76 µM
IC50 [2]: 0.61 µM
IC50 [3]: 1.31 µM
IC50 [4]: 1.29 µM
IC50 [5]: 0.56 µM
inhibition [6]: inactive
inhibition [15]: inactive
inhibition [16]: inactive
inhibition [17]: inactive
inhibition [18]: inactive
Activity [19]: inactive
Activity [20]: inactive

CCOc1ccc(C/C(=N\O)C(=O)NCC[Se][Se]CCNC(=O)/C(Cc2ccc(OCC)cc2)=N/O)cc1
IC50 [1]: 0.05 µM
IC50 [2]: 0.07 µM
IC50 [3]: 0.2 µM
IC50 [4]: 0.18 µM
IC50 [5]: 0.03 µM
inhibition [6]: Active
H3K79me2 downregulation (active/not active) [7]: Active
